The values below come from ChEMBL document CHEMBL1158396 (2009).

Structures are written as SMILES.

For assay [1], the species on record is Sus scrofa. The experiment in a line: Inhibition of pig GSK3 assessed as residual enzyme activity at 10 uM.
Assay [2] relates to HL-60. The experiment in a line: Antiproliferative activity against human HL60 cells at 10 uM after 72 hrs by MTS assay. Type of assay: functional. To be noted: HL-60, 72 h. Put shortly:
(§1)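 Cells kept in Glutamax RPMI with 10% fetal calf serum, penicillin and streptomycin, at 37 °C in 5% CO2. Plated at 500–800 cells/well and left 24 h before adding compound in DMSO (10^-6 or 10^-5 M final). Exposure was continuous for 72 h, then MTS read-out at 490 nm, in triplicate. Percent inhibition was taken from absorbance versus control wells after blank subtraction.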

Assay [3] has as its system HL-60. The experiment in a line: Antiproliferative activity against human HL60 cells at 1 uM after 72 hrs by MTS assay. Type of assay: functional. The settings on record: HL-60, 72 h. Put shortly: as §1
Assay [4] relates to K562. Briefly: Antiproliferative activity against human K562 cells at 1 uM after 72 hrs by MTS assay. Type of assay: functional. The settings on record: K562, 72 h. Put shortly:
as §1

In assay [5] the target is Cyclin-dependent kinase 5/CDK5 activator 1 (Homo sapiens) (UniProt Q00535+Q15078). Briefly: Inhibition of GST-CDK5/p25 expressed in Escherichia coli assessed as residual enzyme activity at 10 uM.
Cyclin-dependent kinase 5/CDK5 activator 1 (Homo sapiens), sequence (Q00535 whole entry): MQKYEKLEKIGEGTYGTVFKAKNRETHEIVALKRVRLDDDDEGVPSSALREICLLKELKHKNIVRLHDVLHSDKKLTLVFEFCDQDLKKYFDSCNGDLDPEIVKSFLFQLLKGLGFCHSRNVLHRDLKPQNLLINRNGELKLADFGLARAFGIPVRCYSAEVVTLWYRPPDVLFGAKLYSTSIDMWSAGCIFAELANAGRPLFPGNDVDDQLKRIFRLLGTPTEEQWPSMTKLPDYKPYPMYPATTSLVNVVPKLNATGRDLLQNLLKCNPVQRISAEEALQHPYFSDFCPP
Cyclin-dependent kinase 5/CDK5 activator 1 (Homo sapiens), sequence (Q15078 99-307 partner limits assumed): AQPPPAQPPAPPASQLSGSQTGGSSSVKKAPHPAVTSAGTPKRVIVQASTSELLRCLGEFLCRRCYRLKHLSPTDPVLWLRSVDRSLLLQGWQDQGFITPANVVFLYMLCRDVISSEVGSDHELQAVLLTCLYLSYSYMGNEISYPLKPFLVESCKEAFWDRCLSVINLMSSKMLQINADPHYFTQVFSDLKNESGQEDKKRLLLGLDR
In assay [6] the test system is K562. The experiment in a line: Antiproliferative activity against human K562 cells at 10 uM after 72 hrs by MTS assay. Type of assay: functional. To be noted: K562, 72 h. Put shortly:
as §1

Assay [7] deals with Dual specificity tyrosine-phosphorylation-regulated kinase 1A (Rattus norvegicus) (UniProt Q63470). The experiment in a line: Inhibition of rat GST-fused Dyrk1a expressed in Escherichia coli assessed as residual enzyme activity at 10 uM.
For assay [8], the species on record is Sus scrofa. The experiment in a line: Inhibition of pig CK1 assessed as residual enzyme activity at 10 uM.
Assay [9] concerns HL-60. The experiment in a line: Antiproliferative activity against human HL60 cells at 0.25 nM after 72 hrs by MTS assay. Type of assay: functional. The settings on record: HL-60, 72 h.
In assay [10] the test system is K562. Briefly: Antiproliferative activity against human K562 cells at 0.25 nM after 72 hrs by MTS assay. The class given is functional. The settings on record: K562, 72 h.

As for `CC(=O)OC[C@H]1O[C@@H](N2C(=O)/C(=C3/C(=O)Nc4ccc(C#CCCO)cc43)c3ccccc32)[C@H](OC(C)=O)[C@@H](OC(C)=O)[C@@H]1OC(C)=O`, the Activity in assay [1], in [5], in assay [7] and in assay [8] was > 65% in each case. For the same molecule, the inhibition at 10 µM is 8% in assay [2] and 33% in [6]. The results for the inhibition at 1 µM in assay [3] and in assay [4] were 0% and 2%, respectively.

Consider `CC(=O)OC[C@H]1O[C@@H](N2C(=O)/C(=C3/C(=O)Nc4ncc(C#CCCO)cc43)c3ccccc32)[C@H](OC(C)=O)[C@@H](OC(C)=O)[C@@H]1OC(C)=O`, for which the inhibition at 10 µM in assay [2] amounted to 0%; in assay [6], 10%. The figures for the inhibition at 1 µM in assay [3] and in assay [4] were 0% and 5%, respectively.

With `CC(=O)O[C@@]12CO[C@@H]1C[C@H](O)[C@@]1(C)C(=O)[C@H](O)C3=C(C)[C@@H](OC(=O)[C@H](O)[C@@H](NC(=O)OC(C)(C)C)c4ccccc4)C[C@@](O)([C@@H](OC(=O)c4ccccc4)[C@H]21)C3(C)C` [DOCETAXEL], the values for the inhibition at 0.00025 µM in assay [9] and in assay [10] were 46% and 32%, respectively.

For the molecule `CC(=O)OC[C@H]1O[C@@H](N2C(=O)/C(=C3/C(=O)Nc4ccc(C#CCNC(=O)OCc5ccccc5)cc43)c3ccccc32)[C@H](OC(C)=O)[C@@H](OC(C)=O)[C@@H]1OC(C)=O`, the Activity in [1], in [5], in assay [7] and in assay [8] was > 65% each time. Also, the figures for the inhibition at 10 µM in assay [2] and in assay [6] were 1% and 6%, respectively. Besides, the inhibition at 1 µM in assay [3] and in assay [4] was 0% throughout.

As to `CC(=O)OC[C@H]1O[C@@H](N2C(=O)/C(=C3/C(=O)Nc4ncc(I)cc43)c3cc(Br)ccc32)[C@H](OC(C)=O)[C@@H](OC(C)=O)[C@@H]1OC(C)=O`, the results for the inhibition at 10 µM in [2] and in assay [6] were 0% and 3%, respectively. Besides, the inhibition at 1 µM in [3] and in [4] was 0% throughout.

For `CC(=O)OC[C@H]1O[C@@H](N2C(=O)/C(=C3/C(=O)Nc4ncc(Br)cc43)c3cc(Br)ccc32)[C@H](OC(C)=O)[C@@H](OC(C)=O)[C@@H]1OC(C)=O`, the Activity in [1], in assay [5], in [7] and in assay [8] was > 65% in each case. Further, the figures for the inhibition at 10 µM in assay [2] and in [6] were 0% and 4%, respectively. Besides, the inhibition at 1 µM in [3] stood at 0%; in [4], 3%.

Consider `CC(=O)OC[C@H]1O[C@@H](N2C(=O)/C(=C3/C(=O)Nc4ncc(C#CCNC(=O)OCc5ccccc5)cc43)c3ccccc32)[C@H](OC(C)=O)[C@@H](OC(C)=O)[C@@H]1OC(C)=O`, for which the Activity in assay [1], in [5], in assay [7] and in assay [8] was > 65% in each case. For the same molecule, the inhibition at 10 µM worked out at 11% in [2] and 59% in [6]. Moreover, the figures for the inhibition at 1 µM in [3] and in [4] were 0% and 4%, respectively.

On to `CC(=O)OC[C@H]1O[C@@H](N2C(=O)/C(=C3/C(=O)Nc4ccc(I)cc43)c3cc(Br)ccc32)[C@H](OC(C)=O)[C@@H](OC(C)=O)[C@@H]1OC(C)=O`, for which the Activity in assay [1], in assay [5], in [7] and in assay [8] was > 65% throughout. The results for the inhibition at 10 µM in assay [2] and in [6] were 0% and 3%, respectively. Moreover, the inhibition at 1 µM in assay [3] and in assay [4] was 0% throughout.

Consider `CC(=O)OC[C@H]1O[C@@H](N2C(=O)/C(=C3/C(=O)Nc4ncc(I)cc43)c3ccccc32)[C@H](OC(C)=O)[C@@H](OC(C)=O)[C@@H]1OC(C)=O`, for which the Activity in assay [1], in assay [5], in [7] and in [8] was > 65% in each case. Besides, the values for the inhibition at 10 µM in assay [2] and in assay [6] were 1% and 47%, respectively. Moreover, the inhibition at 1 µM in [3] and in assay [4] was 0% in each case.

In the case of `CC(=O)OC[C@H]1O[C@@H](N2C(=O)/C(=C3/C(=O)Nc4ccc(I)cc43)c3ccccc32)[C@H](OC(C)=O)[C@@H](OC(C)=O)[C@@H]1OC(C)=O`, the Activity in assay [5] and in assay [7] was > 65% throughout.

For `CC(=O)OC[C@H]1O[C@@H](N2C(=O)/C(=C3/C(=O)Nc4ncc(C#CCNC(=O)OCc5ccccc5)cc43)c3cc(Br)ccc32)[C@H](OC(C)=O)[C@@H](OC(C)=O)[C@@H]1OC(C)=O`, the inhibition at 10 µM in assay [2] worked out at 0%; in [6] it was 5%. Besides, the inhibition at 1 µM in [3] and in [4] was 0% in each case.

Turning to `CC(=O)OC[C@H]1O[C@@H](N2C(=O)/C(=C3/C(=O)Nc4ncc(Br)cc43)c3ccccc32)[C@H](OC(C)=O)[C@@H](OC(C)=O)[C@@H]1OC(C)=O`, the Activity in assay [5] and in [7] was > 65% each time.

In the case of `CC(=O)OC[C@H]1O[C@@H](N2C(=O)/C(=C3/C(=O)Nc4ccc(C#CCNC(=O)OCc5ccccc5)cc43)c3cc(Br)ccc32)[C@H](OC(C)=O)[C@@H](OC(C)=O)[C@@H]1OC(C)=O`, the Activity in assay [1], in assay [5], in [7] and in assay [8] was > 65% throughout. For the same molecule, the inhibition at 10 µM in [2] came to 0%; in assay [6], 2%. For the same molecule, the inhibition at 1 µM in [3] came out at 0%; in assay [4], 1%.
